Assay results: ChEMBL document CHEMBL1146069, “Photodynamic efficiency of diethylene glycol-linked glycoconjugated porphyrins in human retinoblastoma cells” (J Med Chem, 2006); call rule not given here

What was measured:
Y79 [1] = assay: Toxicity against human Y79 cells at 2 uM after 4 hrs in dark; format: cell-based; conditions: y79, 4 h
Summary of the method: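 Y79 cells were plated at 2 × 10^5 cells/mL in COON's medium with 2% FCS. They were exposed to 2 µM dye (DMSO stock diluted in medium) for 4 h in the dark, then centrifuged, washed and resuspended in fresh complete medium with no irradiation. Survival fraction was measured by MTT at 570/640 nm.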

Y79 [2] = assay: Survival of human Y79 cells at 2 uM irradiated with 514 nM light at the fluence of 1 J/cm2 after 4 hrs; format: functional; conditions: Y79, light or radiation study, read-out: LD50 (the source's name)
Summary of the method: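 Y79 retinoblastoma cells (ATCC, suspension in COON's medium with 20% FCS) plated at 2 × 10^5 cells/mL in COON's with 2% FCS. Dye added from a 5 mg/mL DMSO stock, incubated 4 h in the dark, then cells centrifuged, washed and resuspended in fresh complete medium. Ar+ laser irradiation at 514 nm, 1 J/cm2. MTT viability read 24 h later at 570/640 nm.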

[3] = Partition coefficient of the compound, log P; format: physicochemical; conditions: octanol/water
B16 [4] = assay: Cellular uptake in mouse B16 cells relative to unglycosylated TPP(p-DegOH)3; format: ADME, cell-based
HT-29 [5] = assay: Cellular uptake in human HT29 cells relative to unglycosylated TPP(p-DegOH)3; format: ADME, cell-based
Y79 [6] = assay: Cellular uptake in human Y79 cells relative to unglycosylated TPP(p-DegOH)3; format: ADME, cell-based
B16 [7] = assay: Survival of mouse B16 cells at 2 uM irradiated with 514 nM light at the fluence of 5 J/cm2 after 4 hrs; format: functional; conditions: B16, light or radiation study, read-out: LD50 (the source's name)
Summary of the method: (§1)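 Adherent cells (human HT29 colorectal adenocarcinoma; murine B16 melanoma) seeded at 10^5 cells/mL. Dye added from a DMSO stock and incubated 4 h in DMEM with 2% FCS in the dark. Irradiation at 514 nm, 5 J/cm2, in the same dye-containing medium. Survival measured by MTT colorimetric assay.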

HT-29 [8] = assay: Survival of human HT29 cells at 2 uM irradiated with 514 nM light at the fluence of 5 J/cm2 after 4 hrs; format: functional; conditions: HT-29, light or radiation study, read-out: LD50 (the source's name); summary of the method: as §1

For OCCOCCOc1ccc(-c2c3nc(c(-c4ccccc4)c4ccc([nH]4)c(-c4ccc(OCCOCCO)cc4)c4ccc([nH]4)c(-c4ccc(OCCOCCO)cc4)c4nc2C=C4)C=C3)cc1, the Activity (Y79 [1]) was “Not Active”, the CC50 (Y79 [2]) was over 2000 nM and the logP [3] was over 2. It also gave a Ratio (B16 [4]) of 1, a Ratio (HT-29 [5]) of 1 and a Ratio (Y79 [6]) of 1.

With OC[C@H]1O[C@@H](SCCOCCOc2ccc(-c3c4nc(c(-c5ccccc5)c5ccc([nH]5)c(-c5ccc(OCCOCCS[C@@H]6O[C@H](CO)[C@H](O)[C@@H](O)[C@H]6O)cc5)c5ccc([nH]5)c(-c5ccc(OCCOCCS[C@@H]6O[C@H](CO)[C@H](O)[C@@H](O)[C@H]6O)cc5)c5nc3C=C5)C=C4)cc2)[C@H](O)[C@H](O)[C@H]1O the Activity (Y79 [1]) was “Not Active”, the CC50 (Y79 [2]) was 600 nM and the logP [3] was -0.07. The CC50 (B16 [7]) was 2000 nM, the CC50 (HT-29 [8]) was 820 nM and the Ratio (B16 [4]) was 2.7. The Ratio (HT-29 [5]) was 3 and the Ratio (Y79 [6]) was 3.5.

For OC[C@H]1O[C@@H](OCCOCCOc2ccc(-c3c4nc(c(-c5ccccc5)c5ccc([nH]5)c(-c5ccc(OCCOCCO[C@@H]6O[C@H](CO)[C@H](O)[C@@H](O)[C@H]6O)cc5)c5ccc([nH]5)c(-c5ccc(OCCOCCO[C@@H]6O[C@H](CO)[C@H](O)[C@@H](O)[C@H]6O)cc5)c5nc3C=C5)C=C4)cc2)[C@H](O)[C@H](O)[C@H]1O, the Activity (Y79 [1]) was “Not Active”, the CC50 (Y79 [2]) was 600 nM and the logP [3] was 0.23. It also gave a CC50 (B16 [7]) of 680 nM, a CC50 (HT-29 [8]) of 250 nM and a Ratio (B16 [4]) of 4. It also gave a Ratio (HT-29 [5]) of 4.4 and a Ratio (Y79 [6]) of 3.7.

In the case of OC[C@H]1O[C@H](OCCOc2ccc(-c3c4nc(c(-c5ccccc5)c5ccc([nH]5)c(-c5ccc(OCCO[C@H]6O[C@H](CO)[C@@H](O)[C@@H](O)[C@@H]6O)cc5)c5ccc([nH]5)c(-c5ccc(OCCO[C@H]6O[C@H](CO)[C@@H](O)[C@H](O)[C@@H]6O)cc5)c5nc3C=C5)C=C4)cc2)[C@@H](O)[C@@H](O)[C@@H]1O, the Activity (Y79 [1]) is reported as “Not Active”, the CC50 (Y79 [2]) is reported as 600 nM and the logP [3] is reported as 0.78. It also gave a CC50 (B16 [7]) of 850 nM, a CC50 (HT-29 [8]) of 440 nM and a Ratio (B16 [4]) of 1.8. The Ratio (HT-29 [5]) was 1.7 and the Ratio (Y79 [6]) was 1.6.

In the case of OC[C@H]1O[C@H](OCCOCCOc2ccc(-c3c4nc(c(-c5ccccc5)c5ccc([nH]5)c(-c5ccc(OCCOCCO[C@H]6O[C@H](CO)[C@@H](O)[C@H](O)[C@@H]6O)cc5)c5ccc([nH]5)c(-c5ccc(OCCOCCO[C@H]6O[C@H](CO)[C@@H](O)[C@H](O)[C@@H]6O)cc5)c5nc3C=C5)C=C4)cc2)[C@@H](O)[C@@H](O)[C@@H]1O, the Activity (Y79 [1]) is reported as “Not Active”, the CC50 (Y79 [2]) is reported as 350 nM and the logP [3] is reported as 0.02. For the same compound, the CC50 (B16 [7]) was 430 nM, the CC50 (HT-29 [8]) was 350 nM and the Ratio (B16 [4]) was 6.5. The Ratio (HT-29 [5]) was 5 and the Ratio (Y79 [6]) was 4.9.

For OC[C@H]1O[C@H](OCCOCCOc2ccc(-c3c4nc(c(-c5ccccc5)c5ccc([nH]5)c(-c5ccc(OCCOCCO[C@H]6O[C@H](CO)[C@H](O)[C@@H](O)[C@H]6O)cc5)c5ccc([nH]5)c(-c5ccc(OCCOCCO[C@H]6O[C@H](CO)[C@H](O)[C@@H](O)[C@H]6O)cc5)c5nc3C=C5)C=C4)cc2)[C@H](O)[C@H](O)[C@H]1O, the Activity (Y79 [1]) was “Not Active”, the CC50 (Y79 [2]) was 50 nM and the logP [3] was 0.5. The CC50 (B16 [7]) was 100 nM, the CC50 (HT-29 [8]) was 820 nM and the Ratio (HT-29 [5]) was 1.8. It also gave a Ratio (Y79 [6]) of 2.

For OC[C@H]1O[C@H](SCCOCCOc2ccc(-c3c4nc(c(-c5ccccc5)c5ccc([nH]5)c(-c5ccc(OCCOCCS[C@H]6O[C@H](CO)[C@@H](O)[C@H](O)[C@@H]6O)cc5)c5ccc([nH]5)c(-c5ccc(OCCOCCS[C@H]6O[C@H](CO)[C@@H](O)[C@H](O)[C@@H]6O)cc5)c5nc3C=C5)C=C4)cc2)[C@@H](O)[C@@H](O)[C@@H]1O, the Activity (Y79 [1]) was “Not Active”, the CC50 (Y79 [2]) was 650 nM and the logP [3] was 0.46. The CC50 (B16 [7]) was 2000 nM, the CC50 (HT-29 [8]) was over 2000 nM and the Ratio (B16 [4]) was 1.3. The Ratio (HT-29 [5]) was 1.2 and the Ratio (Y79 [6]) was 1.4.
